Data set [1] in a line: folding enthalpy; higher = less favourable; fluorescence melt of hairpins on a sequencing array, two-state fit. To be noted: sodium 0.088 M. An outline of the steps:
(§1)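 Hairpins were imaged by Cy3 fluorescence on a sequenced MiSeq flow cell with annealed Cy3 and quencher oligos, in 50 mM Na-HEPES pH 8.0, 25 mM NaCl, in 2.5 °C steps up to 60 °C. Bootstrapped two-state fits of normalised signals gave melting temperature and folding enthalpy. Four replicates were combined by inverse variance, and fitted temperatures were raised by 9.35 °C to match UV melts.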

Data set [2] can be described thus: melting temperature; fluorescence melt of hairpins on a sequencing array, two-state fit, raised by 9.35 °C to match UV melts. The settings on record: sodium 0.088 M. An outline of the steps: as §1

Consider GCTGAACGAAAGTTAGC (((.(((....)))))), for which the folding enthalpy in data set [1] was -26 kcal/mol. In addition, the Tm in data set [2] stood at 44.1 °C.

Consider GCAAGCCCGAAAGGGTGC (((..(((....)))))), for which the folding enthalpy in data set [1] was -14.4 kcal/mol. Further, in data set [2], the Tm stood at 47.2 °C.

On to GTCTGCGAAAGCATGAC ((((((....))).))), for which the folding enthalpy in data set [1] was -23.5 kcal/mol. For the same sequence, in data set [2], the Tm is 52.7 °C.

For the sequence GTCACCGAAAGGTAGAC ((((((....))).))), in data set [1], the folding enthalpy was -18.9 kcal/mol. Moreover, in data set [2], the Tm came to 51 °C.

For GATCATTGCCATGATC ((((((....)))))), the folding enthalpy in data set [1] was -39.3 kcal/mol. Further, in data set [2], the Tm is 46.4 °C.

As for GATCTACCCTAGATC ((((((...)))))), the folding enthalpy in data set [1] was -24.7 kcal/mol. In addition, the Tm in data set [2] amounted to 40.7 °C.

As for GATCGACCCGTCGATC ((((((....)))))), the folding enthalpy in data set [1] is -47.1 kcal/mol. For the same sequence, the Tm in data set [2] was 60.1 °C.

Regarding GTATAGGGAAACTTATAC (((((.(....).))))), the folding enthalpy in data set [1] was -14.2 kcal/mol. Further, in data set [2], the Tm is 27.7 °C.

With GCGGGGCGAAAGCGCGGC ((.(.((....)).).)), the folding enthalpy in data set [1] is -27.6 kcal/mol. Further, the Tm in data set [2] was determined as 62.5 °C.

Consider GATCAGTTTCCTGATC ((((((....)))))), for which, in data set [1], the folding enthalpy was -35 kcal/mol. The Tm in data set [2] turned out to be 50.9 °C.

For the sequence GGTAGACCGAAAGGTACC (((..(((....)))))), the folding enthalpy in data set [1] is -19.8 kcal/mol. Besides, in data set [2], the Tm was found to be 38 °C.

For the sequence GAATCCGAAAGGATATTC ((((((....)))..))), the folding enthalpy in data set [1] is -13.1 kcal/mol. Moreover, in data set [2], the Tm was 33.6 °C.

Regarding GATCTAGTCTTAGATC ((((((....)))))), the folding enthalpy in data set [1] is -39.3 kcal/mol. In addition, the Tm in data set [2] was 45 °C.

Regarding GGATCGGAAACGATCC ((((((....)))))), in data set [1], the folding enthalpy is -28.6 kcal/mol. Also, the Tm in data set [2] stood at 66.2 °C.

For GAACATGGAAACATGTCC (.(((((....))))).), the folding enthalpy in data set [1] was -15.4 kcal/mol. For the same sequence, the Tm in data set [2] was 35.8 °C.

For the sequence GATCGTCAAACGATC ((((((...)))))), in data set [1], the folding enthalpy is -31.7 kcal/mol. Further, the Tm in data set [2] came out at 52.1 °C.

On to GGGTACGGAAACGCACCC ((((.((....)).)))), for which the folding enthalpy in data set [1] is -49.4 kcal/mol. In addition, in data set [2], the Tm turned out to be 52.3 °C.

Regarding GTCATCCGAAAGGAGGAC (((.(((....))).))), in data set [1], the folding enthalpy is -36.3 kcal/mol. For the same sequence, in data set [2], the Tm was found to be 58.6 °C.

For GTGACCGGAAACGATCAC ((((.((....)).)))), in data set [1], the folding enthalpy is -39.6 kcal/mol. Also, in data set [2], the Tm was 46.6 °C.

As to GCACGCGAAAGCGATTGC ((((((....)))..))), in data set [1], the folding enthalpy is -14.2 kcal/mol. In data set [2], the Tm was found to be 45.9 °C.

Turning to GCATTCGAAAGAAGATGC ((((((....)))..))), in data set [1], the folding enthalpy is -17.7 kcal/mol. Besides, the Tm in data set [2] is 36.2 °C.

For the sequence GATCCGTTGACGGATC ((((((....)))))), in data set [1], the folding enthalpy was -39.1 kcal/mol. For the same sequence, the Tm in data set [2] was found to be 61.8 °C.

As for GATCCCCCCGGGATC ((((((...)))))), in data set [1], the folding enthalpy was -33.1 kcal/mol. In data set [2], the Tm came out at 65.8 °C.

As for CGATCGGAAACGATTCG ((((((....))).))), the folding enthalpy in data set [1] was -24.9 kcal/mol. Also, the Tm in data set [2] was determined as 43.7 °C.

GGCTTTGGAAACAGAGCC ((((.((....)).)))): the folding enthalpy in data set [1] was -35.3 kcal/mol. Further, in data set [2], the Tm was 50.6 °C.

As for GGCTCCGGAAACGGAGTC (.(((((....))))).), the folding enthalpy in data set [1] is -30.1 kcal/mol. In data set [2], the Tm amounted to 60.8 °C.

Consider GTTGTACGAAAGTAGAAC (((.(((....))).))), for which the folding enthalpy in data set [1] is -30.1 kcal/mol. Moreover, the Tm in data set [2] was 44 °C.

For GGTTGAGAAATCAACC ((((((....)))))), in data set [1], the folding enthalpy is -34 kcal/mol. The Tm in data set [2] was determined as 53.3 °C.

Regarding GCTGTCGAAAGACGAGC ((((((....))).))), the folding enthalpy in data set [1] was -25.6 kcal/mol. For the same sequence, the Tm in data set [2] came to 54.1 °C.

GATCACATAAGTGATC ((((((....)))))): the folding enthalpy in data set [1] is -39.3 kcal/mol. Also, the Tm in data set [2] came out at 58.9 °C.

Take CGTCGCGGAAACGCAACG (((.(((....))).))): the folding enthalpy in data set [1] was -28.8 kcal/mol. Also, the Tm in data set [2] was 50.5 °C.

GATCGCCGAGCGATC ((((((...)))))): in data set [1], the folding enthalpy is -32.5 kcal/mol. In addition, the Tm in data set [2] is 67.3 °C.

As for GATCTCACGCGAGATC ((((((....)))))), the folding enthalpy in data set [1] is -41.7 kcal/mol. Further, the Tm in data set [2] is 52.7 °C.

Take GTGGGAGGAAACTTCCAC ((((.((....)).)))): in data set [1], the folding enthalpy is -41.1 kcal/mol. Further, in data set [2], the Tm was 49.2 °C.

In the case of GTCCACGAAAGTGATGAC ((((((....)))..))), in data set [1], the folding enthalpy is -14.8 kcal/mol. The Tm in data set [2] is 39.4 °C.

On to GTTTGTGGAAACACAGAC ((.((((....)))).)), for which, in data set [1], the folding enthalpy was -23.6 kcal/mol. Also, the Tm in data set [2] worked out at 43.9 °C.

On to GACTGACGAAAGTCGGTC (((.(((....))).))), for which the folding enthalpy in data set [1] is -37.2 kcal/mol. Moreover, the Tm in data set [2] amounted to 62 °C.

The values above are taken from the array DNA melting data of Ke et al. (doi:10.1101/2024.01.08.574731).
